# Columns and labels:
# PC-3 = test: Growth inhibition of human PC3 cells after 48 hrs by sulforhodamine B assay; type: functional; settings: PC-3, 48 h
# Method in brief: (§1)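 Yamori 39-line human cancer panel, NCI method with modifications. Cells plated in RPMI 1640 plus 5% FBS, attached overnight, then exposed 48 h to compound at 10^-8, 10^-7, 10^-6, 10^-5 and 10^-4 M. Sulforhodamine B staining read at 525 nm; % growth = 100[(T−T0)/(C−T0)] from duplicate-point averages, with T0 the time-zero absorbance. GI50 is the concentration giving 50.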
# [1] = molecular target: T1, Protein kinase C delta type (Homo sapiens, UniProt Q05655); test: Inhibition of [3H]PDBu binding to PKCdelta-C1B domain peptide (unknown origin)
# T1 sequence (Q05655 whole entry, the tested form may be a part): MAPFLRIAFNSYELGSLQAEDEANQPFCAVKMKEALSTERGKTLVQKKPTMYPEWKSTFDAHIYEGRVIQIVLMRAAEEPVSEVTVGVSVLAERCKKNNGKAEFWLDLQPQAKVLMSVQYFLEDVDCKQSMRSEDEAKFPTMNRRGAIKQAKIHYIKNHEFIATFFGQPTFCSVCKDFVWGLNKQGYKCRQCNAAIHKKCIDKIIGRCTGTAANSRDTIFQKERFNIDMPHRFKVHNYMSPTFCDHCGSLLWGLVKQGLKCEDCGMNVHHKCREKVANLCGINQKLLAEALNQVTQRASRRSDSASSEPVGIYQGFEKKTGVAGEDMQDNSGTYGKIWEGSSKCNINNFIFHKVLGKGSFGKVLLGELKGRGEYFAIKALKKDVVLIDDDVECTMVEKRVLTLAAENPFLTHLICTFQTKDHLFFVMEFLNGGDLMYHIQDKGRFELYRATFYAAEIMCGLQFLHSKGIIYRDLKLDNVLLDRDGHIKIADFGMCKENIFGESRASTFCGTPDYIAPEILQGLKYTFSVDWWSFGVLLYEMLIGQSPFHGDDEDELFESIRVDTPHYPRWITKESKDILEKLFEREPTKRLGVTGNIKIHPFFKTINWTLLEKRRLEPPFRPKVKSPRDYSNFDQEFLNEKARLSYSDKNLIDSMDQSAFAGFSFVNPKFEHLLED
# Method in brief: (§2)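 Competitive [3H]PDBu binding used 14 or 40 nM PKCδ C1 peptide and 20 nM [3H]PDBu (19.6 Ci/mmol), in 50 mM Tris-maleate (pH 7.4 at 4 °C) with 50 µg/mL phosphatidylserine, 3 mg/mL bovine γ-globulin and varied inhibitor concentrations. IC50 was taken as 50% inhibition of specific binding. Ki was derived by the Sharkey–Blumberg method.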
# [2] = Octanol-water partition coefficient, log P of the compound by HPLC analysis; type: physicochemical
# Method in brief: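 log P was estimated from HPLC retention, with column dead time measured using unretained formamide.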
# SNB-75 = test: Growth inhibition of human SNB75 cells after 48 hrs by sulforhodamine B assay; type: functional; settings: SNB-75, 48 h; method in brief: as §1
# OVCAR-5 = test: Growth inhibition of human OVCAR5 cells after 48 hrs by sulforhodamine B assay; type: functional; settings: OVCAR-5, 48 h; method in brief: as §1
# DMS-114 = test: Growth inhibition of human DMS114 cells after 48 hrs by sulforhodamine B assay; type: functional; settings: DMS-114, 48 h; method in brief: as §1
# DMS-273 = test: Growth inhibition of human DMS273 cells after 48 hrs by sulforhodamine B assay; type: functional; settings: DMS-273, 48 h; method in brief: as §1
# NCI-H522 = test: Growth inhibition of human NCI-H522 cells after 48 hrs by sulforhodamine B assay; type: functional; settings: NCI-H522, 48 h; method in brief: as §1
# NCI-H23 = test: Growth inhibition of human NCI-H23 cells after 48 hrs by sulforhodamine B assay; type: functional; settings: NCI-H23, 48 h; method in brief: as §1
# HT-29 = test: Growth inhibition of human HT-29 cells after 48 hrs by sulforhodamine B assay; type: functional; settings: HT-29, 48 h; method in brief: as §1
# St-4 = test: Growth inhibition of human St-4 cells after 48 hrs by sulforhodamine B assay; type: functional; settings: St-4, 48 h; method in brief: as §1
# SNB-78 = test: Growth inhibition of human SNB78 cells after 48 hrs by sulforhodamine B assay; type: functional; settings: SNB-78, 48 h; method in brief: as §1
# SF-268 = test: Growth inhibition of human SF268 cells after 48 hrs by sulforhodamine B assay; type: functional; settings: SF-268, 48 h; method in brief: as §1
# OVCAR-4 = test: Growth inhibition of human OVCAR4 cells after 48 hrs by sulforhodamine B assay; type: functional; settings: OVCAR-4, 48 h; method in brief: as §1
# NCI-H226 = test: Growth inhibition of human NCI-H226 cells after 48 hrs by sulforhodamine B assay; type: functional; settings: NCI-H226, 48 h; method in brief: as §1
# [3] = Growth inhibition of human HCC2998 cells after 48 hrs by sulforhodamine B assay; type: functional; settings: HCC 2998, 48 h; method in brief: as §1
# MKN-74 = test: Growth inhibition of human MKN74 cells after 48 hrs by sulforhodamine B assay; type: functional; settings: MKN-74, 48 h; method in brief: as §1
# MCF7 = test: Growth inhibition of human MCF7 cells after 48 hrs by sulforhodamine B assay; type: functional; settings: MCF7, 48 h; method in brief: as §1
# [4] = Cytotoxicity against human Raji cells assessed as cell viability at 10^-7 M; type: cell-based; settings: read-out: Activity
# LOX IMVI = test: Growth inhibition of human LOXIMVI cells after 48 hrs by sulforhodamine B assay; type: functional; method in brief: as §1
# DU-145 = test: Growth inhibition of human DU145 cells after 48 hrs by sulforhodamine B assay; type: functional; settings: DU-145, 48 h; method in brief: as §1
# Human gammaherpesvirus 4 [5] = test: Induction of EBV-early antigen expressed in human Raji cells at 10^-7 M after 48 hrs by immunofluorescence assay relative to control; type: organism-based; settings: human gammaherpesvirus 4, raji, 0.1 µM
# Method in brief: (§3)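 Raji B-lymphoblastoid cells (5 × 10^5/mL) in RPMI 1640 with 10% FBS, with 4 mM sodium n-butyrate as synergist and test compound at 10^-7 or 10^-6 M (final DMSO 0.4%). Incubated 48 h at 37 °C under 5% CO2. Smears were stained by indirect immunofluorescence using NPC patient serum and FITC anti-human IgG. At least 500 cells counted; % EA-positive recorded; n = 3, SEM.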
# U-251 = test: Growth inhibition of human U251 cells after 48 hrs by sulforhodamine B assay; type: functional; settings: U-251, 48 h; method in brief: as §1
# KM12 = test: Growth inhibition of human KM12 cells after 48 hrs by sulforhodamine B assay; type: functional; settings: KM12, 48 h; method in brief: as §1
# MKN-45 = test: Growth inhibition of human MKN45 cells after 48 hrs by sulforhodamine B assay; type: functional; settings: MKN-45, 48 h; method in brief: as §1
# [6] = Cytotoxicity against human Raji cells assessed as cell viability at 10^-6 M; type: cell-based; settings: read-out: Activity
# HCT-15 = test: Growth inhibition of human HCT15 cells after 48 hrs by sulforhodamine B assay; type: functional; settings: HCT-15, 48 h; method in brief: as §1
# SK-OV-3 = test: Growth inhibition of human SKOV3 cells after 48 hrs by sulforhodamine B assay; type: functional; settings: SK-OV-3, 48 h; method in brief: as §1
# MKN-28 = test: Growth inhibition of human MKN28 cells after 48 hrs by sulforhodamine B assay; type: functional; settings: MKN-28, 48 h; method in brief: as §1
# OVCAR-3 = test: Growth inhibition of human OVCAR3 cells after 48 hrs by sulforhodamine B assay; type: functional; settings: OVCAR-3, 48 h; method in brief: as §1
# MKN-7 = test: Growth inhibition of human MKN7 cells after 48 hrs by sulforhodamine B assay; type: functional; settings: MKN-7, 48 h; method in brief: as §1
# SF-295 = test: Growth inhibition of human SF295 cells after 48 hrs by sulforhodamine B assay; type: functional; settings: SF-295, 48 h; method in brief: as §1
# ACHN = test: Growth inhibition of human ACHN cells after 48 hrs by sulforhodamine B assay; type: functional; method in brief: as §1
# MDA-MB-231 = test: Growth inhibition of human MDA-MB-231 cells after 48 hrs by sulforhodamine B assay; type: functional; settings: MDA-MB-231, 48 h; method in brief: as §1
# [7] = Growth inhibition of human BSY1 cells after 48 hrs by sulforhodamine B assay; type: functional; settings: BSY-1, 48 h; method in brief: as §1
# HCT-116 = test: Growth inhibition of human HCT116 cells after 48 hrs by sulforhodamine B assay; type: functional; settings: HCT-116, 48 h; method in brief: as §1
# [8] = Growth inhibition of human HBC4 cells after 48 hrs by sulforhodamine B assay; type: functional; settings: HBC4, 48 h; method in brief: as §1
# OVCAR-8 = test: Growth inhibition of human OVCAR8 cells after 48 hrs by sulforhodamine B assay; type: functional; settings: OVCAR-8, 48 h; method in brief: as §1
# NCI-H460 = test: Growth inhibition of human NCI-H460 cells after 48 hrs by sulforhodamine B assay; type: functional; settings: NCI-H460, 48 h; method in brief: as §1
# [9] = molecular target: T1, Protein kinase C delta type; test: Inhibition of [3H]PDBu binding to PKCdelta-C1A domain peptide (unknown origin); method in brief: as §2
# [10] = Growth inhibition of human MKN1 cells after 48 hrs by sulforhodamine B assay; type: functional; settings: MKN-1, 48 h; method in brief: as §1
# A549 = test: Growth inhibition of human A549 cells after 48 hrs by sulforhodamine B assay; type: functional; settings: A549, 48 h; method in brief: as §1
# [11] = Growth inhibition of human RXF631L cells after 48 hrs by sulforhodamine B assay; type: functional; settings: RXF 631, 48 h; method in brief: as §1
# Human gammaherpesvirus 4 [12] = test: Induction of EBV-early antigen expressed in human Raji cells at 10^-6 M after 48 hrs by immunofluorescence assay relative to control; type: organism-based; settings: human gammaherpesvirus 4, raji, 1 µM; method in brief: as §3
# [13] = Growth inhibition of human HBC5 cells after 48 hrs by sulforhodamine B assay; type: functional; settings: HBC5, 48 h; method in brief: as §1
# SF-539 = test: Growth inhibition of human SF539 cells after 48 hrs by sulforhodamine B assay; type: functional; settings: SF-539, 48 h; method in brief: as §1
structure (smiles),measurement,setting,value
CC1(C)CC[C@@H]2CC(=O)O[C@@H](CO)CC(=O)O[C@@H]3C[C@@H](CCCCc4cc(O)c(Br)cc4Br)O[C@@]1(C3)O2,GI50,PC-3,3.89 µM
same,Ki,[1],0.0041 µM
same,logP,[2],5
same,GI50,SNB-75,5.89 µM
same,GI50,OVCAR-5,10 µM
same,GI50,DMS-114,13.5 µM
same,GI50,DMS-273,10.7 µM
same,GI50,NCI-H522,13.8 µM
same,GI50,NCI-H23,6.61 µM
same,GI50,HT-29,15.5 µM
same,GI50,St-4,1.29 µM
same,GI50,SNB-78,12.9 µM
same,GI50,SF-268,12.6 µM
same,GI50,OVCAR-4,15.5 µM
same,GI50,NCI-H226,15.1 µM
same,GI50,[3],0.891 µM
same,GI50,MKN-74,11 µM
same,GI50,MCF7,12.3 µM
same,viability at 0.1 µM,[4],40%
same,GI50,LOX IMVI,2.82 µM
same,GI50,DU-145,11.2 µM
same,Activity,Human gammaherpesvirus 4 [5],2%
same,GI50,U-251,11.7 µM
same,GI50,KM12,4.79 µM
same,GI50,MKN-45,3.72 µM
same,viability at 1 µM,[6],40%
same,GI50,HCT-15,13.8 µM
same,GI50,SK-OV-3,15.8 µM
same,GI50,MKN-28,8.32 µM
same,GI50,OVCAR-3,6.17 µM
same,GI50,MKN-7,6.46 µM
same,GI50,SF-295,6.61 µM
same,GI50,ACHN,5.75 µM
same,GI50,MDA-MB-231,2.95 µM
same,GI50,[7],4.57 µM
same,GI50,HCT-116,10.7 µM
same,GI50,[8],0.224 µM
same,GI50,OVCAR-8,15.8 µM
same,GI50,NCI-H460,1.23 µM
same,Ki,[9],0.093 µM
same,GI50,[10],10.2 µM
same,GI50,A549,4.9 µM
same,GI50,[11],14.5 µM
same,Activity,Human gammaherpesvirus 4 [12],2.1%
same,GI50,[13],14.1 µM
same,GI50,SF-539,10 µM

# — ChEMBL document CHEMBL2380295, “Structure-activity studies on the side chain of a simplified analog of aplysiatoxin (aplog-1) with anti-proliferative activity” (Bioorg Med Chem, 2013)
